Measurements taken from ChEMBL document CHEMBL1921722, “In vitro and in vivo evaluation of select kahalalide F analogs with antitumor and antifungal activities” (Bioorg Med Chem, 2011).

Legend:
Type in all cases: functional
[1] = tested on: Malme-3M; assay: Cytotoxicity against human MALME-3M cells assessed as cell growth at 800 nM by sulforhodamine B assay relative to control; settings: read-out: Activity
[2] = tested on: OVCAR-4; assay: Cytotoxicity against human OVCAR4 cells assessed as cell growth at 80 uM by sulforhodamine B assay relative to control; settings: read-out: Activity
[3] = tested on: HCC 2998; assay: Cytotoxicity against human HCC2998 cells assessed as cell growth at 80 uM by sulforhodamine B assay relative to control; settings: read-out: Activity
[4] = tested on: EKVX; assay: Cytotoxicity against human EKVX cells assessed as cell growth at 80 nM by sulforhodamine B assay relative to control; settings: read-out: Activity
[5] = tested on: Malme-3M; assay: Cytotoxicity against human MALME-3M cells assessed as cell growth at 80 uM by sulforhodamine B assay relative to control; settings: read-out: Activity
[6] = tested on: HOP-62; assay: Cytotoxicity against human HOP62 cells assessed as cell growth at 80 uM by sulforhodamine B assay relative to control; settings: read-out: Activity
[7] = tested on: SK-MEL-2; assay: Cytotoxicity against human SK-MEL-2 cells assessed as cell growth at 80 uM by sulforhodamine B assay relative to control; settings: read-out: Activity
[8] = tested on: Hs-578T; assay: Cytotoxicity against human Hs578T cells assessed as cell growth at 8 uM by sulforhodamine B assay relative to control; settings: read-out: Activity
[9] = tested on: NCI-H522; assay: Cytotoxicity against human NCI-H522 cells assessed as cell growth at 8 nM by sulforhodamine B assay relative to control; settings: read-out: Activity
[10] = tested on: SF-268; assay: Cytotoxicity against human SF268 cells assessed as cell growth at 8 uM by sulforhodamine B assay relative to control; settings: read-out: Activity
[11] = tested on: HOP-62; assay: Cytotoxicity against human HOP62 cells assessed as cell growth at 800 nM by sulforhodamine B assay relative to control; settings: read-out: Activity
[12] = tested on: OVCAR-8; assay: Cytotoxicity against human OVCAR8 cells assessed as cell growth at 8 nM by sulforhodamine B assay relative to control; settings: read-out: Activity
[13] = tested on: SF-539; assay: Cytotoxicity against human SF539 cells assessed as cell growth at 800 nM by sulforhodamine B assay relative to control; settings: read-out: Activity
[14] = tested on: LOX IMVI; assay: Cytotoxicity against human LOXIMVI cells assessed as cell growth at 80 nM by sulforhodamine B assay relative to control; settings: read-out: Activity
[15] = tested on: UACC-62; assay: Cytotoxicity against human UACC62 cells assessed as cell growth at 800 nM by sulforhodamine B assay relative to control; settings: read-out: Activity
[16] = tested on: UO-31; assay: Cytotoxicity against human UO31 cells assessed as cell growth at 8 uM by sulforhodamine B assay relative to control; settings: read-out: Activity
[17] = tested on: SNB-19; assay: Cytotoxicity against human SNB19 cells assessed as cell growth at 8 nM by sulforhodamine B assay relative to control; settings: read-out: Activity
[18] = tested on: NCI-H226; assay: Cytotoxicity against human NCI-H226 cells by sulforhodamine B assay; settings: for TGI: read-out: pTGI (converted)
Procedure, shortened: (§1)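 NCI Developmental Therapeutics Program 60-cell-line human tumor panel screen, run at NCI. A single-concentration pre-screen was followed by a five-concentration dose-response in 10-fold steps. GI50 is the concentration that reduces growth of treated cells to half that of untreated control cells. TGI is the concentration that completely halts growth.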

[19] = tested on: HOP-62; assay: Cytotoxicity against human HOP62 cells assessed as cell growth at 80 nM by sulforhodamine B assay relative to control; settings: read-out: Activity
[20] = tested on: SNB-19; assay: Cytotoxicity against human SNB19 cells assessed as cell growth at 8 uM by sulforhodamine B assay relative to control; settings: read-out: Activity
[21] = tested on: MDA-MB-435; assay: Cytotoxicity against human MDA-MB-435 cells assessed as cell growth at 80 uM by sulforhodamine B assay relative to control; settings: read-out: Activity
[22] = tested on: IGROV-1; assay: Cytotoxicity against human IGROV1 cells assessed as cell growth at 80 uM by sulforhodamine B assay relative to control; settings: read-out: Activity
[23] = tested on: U-251; assay: Cytotoxicity against human U251 cells by sulforhodamine B assay; settings: for TGI: read-out: pTGI (converted); procedure, shortened: as §1
[24] = tested on: T47D; assay: Cytotoxicity against human T47D cells assessed as cell growth at 80 nM by sulforhodamine B assay relative to control; settings: read-out: Activity
[25] = tested on: A498; assay: Cytotoxicity against human A498 cells by sulforhodamine B assay; settings: for TGI: read-out: pTGI (converted)
Procedure, shortened: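 Run at NCI in the DTP 60-cell-line human tumor panel by standard procedure. Compounds were first screened at a single concentration, then tested at five tenfold-spaced concentrations. GI50 is the concentration reducing treated-cell growth to half that of untreated controls; TGI is the concentration completely halting growth.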

[26] = tested on: K562; assay: Cytotoxicity against human K562 cells by sulforhodamine B assay; settings: for CC50: read-out: pLC50 (the source's name) (converted); for TGI: read-out: pTGI (converted); procedure, shortened: as §1
[27] = tested on: PC-3; assay: Cytotoxicity against human PC3 cells by sulforhodamine B assay; procedure, shortened: as §1
[28] = tested on: OVCAR-3; assay: Cytotoxicity against human OVCAR3 cells assessed as cell growth at 800 nM by sulforhodamine B assay relative to control; settings: read-out: Activity
[29] = tested on: HOP-62; assay: Cytotoxicity against human HOP62 cells assessed as cell growth at 8 uM by sulforhodamine B assay relative to control; settings: read-out: Activity
[30] = tested on: TK-10; assay: Cytotoxicity against human TK10 cells assessed as cell growth at 800 nM by sulforhodamine B assay relative to control; settings: read-out: Activity
[31] = tested on: HL-60(TB); assay: Cytotoxicity against human HL-60(TB) cells assessed as cell growth at 8 nM by sulforhodamine B assay relative to control; settings: read-out: Activity
[32] = tested on: OVCAR-4; assay: Cytotoxicity against human OVCAR4 cells assessed as cell growth at 80 nM by sulforhodamine B assay relative to control; settings: read-out: Activity
[33] = tested on: OVCAR-4; assay: Cytotoxicity against human OVCAR4 cells assessed as cell growth at 8 uM by sulforhodamine B assay relative to control; settings: read-out: Activity
[34] = tested on: PC-3; assay: Cytotoxicity against human PC3 cells assessed as cell growth at 800 nM by sulforhodamine B assay relative to control; settings: read-out: Activity
[35] = tested on: SF-539; assay: Cytotoxicity against human SF539 cells assessed as cell growth at 8 uM by sulforhodamine B assay relative to control; settings: read-out: Activity
[36] = tested on: IGROV-1; assay: Cytotoxicity against human IGROV1 cells assessed as cell growth at 8 uM by sulforhodamine B assay relative to control; settings: read-out: Activity
[37] = tested on: UACC-62; assay: Cytotoxicity against human UACC62 cells by sulforhodamine B assay; settings: for TGI: read-out: pTGI (converted); procedure, shortened: as §1
[38] = tested on: MCF7; assay: Cytotoxicity against human MCF7 cells by sulforhodamine B assay
[39] = tested on: SF-268; assay: Cytotoxicity against human SF268 cells assessed as cell growth at 800 nM by sulforhodamine B assay relative to control; settings: read-out: Activity
[40] = tested on: SK-OV-3; assay: Cytotoxicity against human SKOV3 cells assessed as cell growth at 80 uM by sulforhodamine B assay relative to control; settings: read-out: Activity
[41] = tested on: T47D; assay: Cytotoxicity against human T47D cells assessed as cell growth at 80 uM by sulforhodamine B assay relative to control; settings: read-out: Activity
[42] = tested on: RXF 393; assay: Cytotoxicity against human RXF393 cells assessed as cell growth at 8 nM by sulforhodamine B assay relative to control; settings: read-out: Activity
[43] = tested on: SF-539; assay: Cytotoxicity against human SF539 cells assessed as cell growth at 8 nM by sulforhodamine B assay relative to control; settings: read-out: Activity

C/C=C1\NC(=O)[C@H](Cc2ccccc2)NC(=O)[C@@H](C(C)C)NC(=O)[C@@H]([C@@H](C)CC)NC(=O)[C@H](NC(=O)[C@H](NC(=O)[C@H](CCCNCc2ccc(N3CCOCC3)cc2)NC(=O)[C@H]2CCCN2C(=O)[C@H](NC(=O)[C@@H](NC(=O)[C@@H](NC(=O)[C@H](NC(=O)CCCC(C)C)C(C)C)[C@@H](C)O)C(C)C)C(C)C)[C@@H](C)CC)[C@@H](C)OC(=O)[C@H](C(C)C)NC1=O
growth at 0.8 µM [1]: 117%
growth at 80 µM [2]: -15%
growth at 80 µM [3]: -69%
growth at 0.08 µM [4]: 98%
growth at 80 µM [5]: -23%
growth at 80 µM [6]: -55%
growth at 80 µM [7]: -32%
growth at 8 µM [8]: -46%
growth at 0.008 µM [9]: 99%
growth at 8 µM [10]: -52%
growth at 0.8 µM [11]: 95%
growth at 0.008 µM [12]: 99%
growth at 0.8 µM [13]: 93%
growth at 0.08 µM [14]: 100%
growth at 0.8 µM [15]: 100%
growth at 8 µM [16]: -76%
growth at 0.008 µM [17]: 95%
GI50 [18]: 1660 nM
TGI [18]: 3390 nM
growth at 0.08 µM [19]: 103%
growth at 8 µM [20]: -70%
growth at 80 µM [21]: -9%
growth at 80 µM [22]: -30%
GI50 [23]: 1000 nM
LC50 [23]: 3890 nM
TGI [23]: 2000 nM
growth at 0.08 µM [24]: 89%
GI50 [25]: 1580 nM
LC50 [25]: 7410 nM
TGI [25]: 3470 nM
GI50 [26]: 4790 nM
CC50 [26]: > 75900 nM
TGI [26]: 22900 nM
LC50 [27]: 741 nM
GI50 ([27]; read-out: GI50): 156 nM
TGI ([27]; read-out: TGI): 340 nM
GI50 ([27]; read-out: pGI50 (converted)): 155 nM
TGI ([27]; read-out: pTGI (converted)): 339 nM
growth at 0.8 µM [28]: 46%
growth at 8 µM [29]: -70%
growth at 0.8 µM [30]: 104%
growth at 0.008 µM [31]: 94%
growth at 0.08 µM [32]: 102%
growth at 8 µM [33]: -59%
growth at 0.8 µM [34]: -51%
growth at 8 µM [35]: -89%
growth at 8 µM [36]: -75%
GI50 [37]: 1350 nM
LC50 [37]: 4270 nM
TGI [37]: 2400 nM
GI50 [38]: 1450 nM
growth at 0.8 µM [39]: 90%
growth at 80 µM [40]: -23%
growth at 80 µM [41]: -7%
growth at 0.008 µM [42]: 111%
growth at 0.008 µM [43]: 101%

C/C=C1\NC(=O)[C@H](Cc2ccccc2)NC(=O)[C@@H](C(C)C)NC(=O)[C@@H]([C@@H](C)CC)NC(=O)[C@H](NC(=O)[C@H](NC(=O)[C@H](CCCNCc2ccc(F)c(C)c2)NC(=O)[C@H]2CCCN2C(=O)[C@H](NC(=O)[C@@H](NC(=O)[C@@H](NC(=O)[C@H](NC(=O)CCCC(C)C)C(C)C)[C@@H](C)O)C(C)C)C(C)C)[C@@H](C)CC)[C@@H](C)OC(=O)[C@H](C(C)C)NC1=O
growth at 0.8 µM [1]: 102%
growth at 80 µM [2]: -20%
growth at 80 µM [3]: -88%
growth at 0.08 µM [4]: 97%
growth at 80 µM [5]: 12%
growth at 80 µM [6]: -85%
growth at 80 µM [7]: -21%
growth at 8 µM [8]: -48%
growth at 0.008 µM [9]: 104%
growth at 8 µM [10]: -63%
growth at 0.8 µM [11]: 87%
growth at 0.008 µM [12]: 107%
growth at 0.8 µM [13]: 93%
growth at 0.08 µM [14]: 94%
growth at 0.8 µM [15]: 93%
growth at 8 µM [16]: -78%
growth at 0.008 µM [17]: 99%
GI50 [18]: 1480 nM
TGI [18]: 3020 nM
growth at 0.08 µM [19]: 102%
growth at 8 µM [20]: -84%
growth at 80 µM [21]: -36%
growth at 80 µM [22]: -26%
GI50 [23]: 363 nM
LC50 [23]: 3160 nM
TGI [23]: 1260 nM
growth at 0.08 µM [24]: 90%
GI50 [25]: 1320 nM
LC50 [25]: 4470 nM
TGI [25]: 2450 nM
GI50 [26]: 1820 nM
CC50 [26]: > 75900 nM
TGI [26]: 3890 nM
LC50 [27]: 708 nM
GI50 ([27]; read-out: GI50): 165 nM
TGI ([27]; read-out: TGI): 342 nM
GI50 ([27]; read-out: pGI50 (converted)): 166 nM
TGI ([27]; read-out: pTGI (converted)): 339 nM
growth at 0.8 µM [28]: 39%
growth at 8 µM [29]: -93%
growth at 0.8 µM [30]: 101%
growth at 0.008 µM [31]: 91%
growth at 0.08 µM [32]: 104%
growth at 8 µM [33]: -65%
growth at 0.8 µM [34]: -54%
growth at 8 µM [35]: -93%
growth at 8 µM [36]: -75%
GI50 [37]: 1260 nM
LC50 [37]: 4170 nM
TGI [37]: 2290 nM
GI50 [38]: 1260 nM
growth at 0.8 µM [39]: 63%
growth at 80 µM [40]: -75%
growth at 80 µM [41]: -13%
growth at 0.008 µM [42]: 103%
growth at 0.008 µM [43]: 105%
